Activity calls are given as the source filed them. No cut-off for these calls is given here.
Legend:
Platelet [1] = assay: Inhibition of adenosine diphosphate-induced platelet aggregation in rabbit platelet rich plasma by Born's turbidimetric method; type: functional; details: Oryctolagus cuniculus
Procedure, shortened: (§1)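 Rabbit carotid blood in 3.8% sodium citrate (9:1); PRP by 500g spin for 10 min, PPP by a further 3000g spin for 10 min. PRP was preincubated in duplicate for 5 min at 37 °C with vehicle or agent (0.1, 0.2, 0.4, 0.8, 1.6 mM). Aggregation was triggered by ADP (10 μM final) or AA (1 mM), and maximal light transmission was read within 5 min, within 3 h of collection. Inhibition % = 100 × (1 − treated/control); IC50 was calculated.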

Platelet [2] = assay: Inhibition of arachidonic acid-induced platelet aggregation in rabbit platelet rich plasma by Born's turbidimetric method; type: functional; details: Oryctolagus cuniculus; procedure, shortened: as §1
Rattus norvegicus [3] = assay: Anticerebral ischemic activity in Sprague-Dawley rat middle cerebral artery occlusion model assessed as reduction in neurological deficit score at 30 mg/kg, ig for 7 consecutive days by Longa's method; type: functional; parameters: scale not given: the % may be the effect or the level left; details: route intragastric
Procedure, shortened: (§2)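 SD rats were dosed orally in normal saline for 7 days before ischemia (n = 12/group). They were anesthetized ip with 350 mg/kg chloral hydrate and given MCAO with a silicone-tipped 4-0 nylon suture for 2 h, then reperfusion. Occlusion was confirmed as >80% CBF drop by laser Doppler, with core temperature held at 37 °C. Deficits were scored blinded by modified Longa's method 24 h after reperfusion.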

Rattus norvegicus [4] = assay: Anticerebral ischemic activity in Sprague-Dawley rat middle cerebral artery occlusion model assessed as reduction in infarct size in brain at 30 mg/kg, ig for 7 consecutive days by TTC assay; type: functional; parameters: scale not given: the % may be the effect or the level left; details: route intragastric
Procedure, shortened: (§3)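 SD rats, chloral hydrate 350 mg/kg ip anaesthesia; right MCA occluded 2 h by silicone-tipped 4-0 nylon filament via ECA into ICA (>80% CBF drop by laser Doppler, 37 ± 0.5 °C), then reperfusion. Dosed in normal saline orally daily 7 days before ischemia. At 24 h, 2-mm coronal slices stained 2% TTC 30 min 37 °C; infarct area as % of whole brain; n = 6.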

Platelet [5] = assay: Ratio of 3-nbutylphthalide to compound for adenosine diphosphate-induced platelet aggregation in rabbit platelet rich plasma at 0.1 mM; type: functional, Oryctolagus cuniculus
Rattus norvegicus [6] = assay: Antithrombotic activity in Sprague-Dawley rat arteriovenous shunt model assessed as reduction of thrombus wet weight at 90 mg/kg, po qd for 5 consecutive days; type: functional; parameters: scale not given: the % may be the effect or the level left
Procedure, shortened: (§4)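 Male SD rats were dosed by gavage in saline daily for 5 days (n = 12/group). An A-V shunt linked the right carotid artery to the left jugular vein: a saline-filled 14 cm polyethylene tube holding 6 cm of four braided silk threads. After 15 min of flow, the threads were weighed wet, then dried 6 h at room temperature and reweighed, less the pre-experiment thread weight.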

Rattus norvegicus [7] = assay: Anticerebral ischemic activity in Sprague-Dawley rat middle cerebral artery occlusion model assessed as reduction of water content in brain at 30 mg/kg, ig for 7 consecutive days; type: functional, organism-based; parameters: dose 30 mg/kg
Procedure, shortened: (§5)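 Rats given oral saline-vehicle pretreatment for 7 days underwent 2 h suture MCAO plus reperfusion. At 24 h the animals were decapitated and brains weighed wet, then dried at 105 °C for 24 h. Water % = (wet − dry)/wet × 100; n = 6/group.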

Rattus norvegicus [8] = assay: Antioxidant activity in Sprague-Dawley rat middle cerebral artery occlusion model assessed as decrease in malondialdehyde level in brain at 90 mg/kg, ig for 7 consecutive days; type: functional; parameters: scale not given: the % may be the effect or the level left; details: route intragastric
Procedure, shortened: (§6)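 Rats pretreated orally in saline for 7 days underwent 2 h MCAO with reperfusion. At 24 h brains were removed, rinsed in cold 0.9% saline, blotted and stored at −70 °C. After protein quantification, GSH, SOD activity and MDA were measured with commercial kits; n = 12/group.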

Platelet [9] = assay: Ratio of edaravone to compound for adenosine diphosphate-induced platelet aggregation in rabbit platelet rich plasma at 0.1 mM; type: functional, Oryctolagus cuniculus
Rattus norvegicus [10] = assay: Antithrombotic activity in Sprague-Dawley rat arteriovenous shunt model assessed as reduction of thrombus dry weight at 30 mg/kg, po qd for 5 consecutive days; type: functional; parameters: scale not given: the % may be the effect or the level left; procedure, shortened: as §4
Plasma = assay: Anticoagulant activity in rabbit plasma assessed as length of activated partial thromboplastin time; type: functional, cell-free; details: Oryctolagus cuniculus
Rattus norvegicus [11] = assay: Antioxidant activity in Sprague-Dawley rat middle cerebral artery occlusion model assessed as decrease in malondialdehyde level in brain at 30 mg/kg, ig for 7 consecutive days; type: functional; parameters: scale not given: the % may be the effect or the level left; details: route intragastric; procedure, shortened: as §6
Rattus norvegicus [12] = assay: Anticerebral ischemic activity in Sprague-Dawley rat middle cerebral artery occlusion model assessed as reduction in neurological deficit score at 90 mg/kg, ig for 7 consecutive days by Longa's method; type: functional; parameters: scale not given: the % may be the effect or the level left; details: route intragastric; procedure, shortened: as §2
Platelet [13] = assay: Inhibition of adenosine diphosphate-induced platelet aggregation in rabbit platelet rich plasma at 0.1 mM by Born's turbidimetric method; type: functional; details: Oryctolagus cuniculus; procedure, shortened: as §1
Rattus norvegicus [14] = assay: Antioxidant activity in Sprague-Dawley rat middle cerebral artery occlusion model assessed as increase in glutathione level in brain at 90 mg/kg, ig for 7 consecutive days; type: functional; details: route intragastric; procedure, shortened: as §6
Rattus norvegicus [15] = assay: Antithrombotic activity in Sprague-Dawley rat arteriovenous shunt model assessed as reduction of thrombus wet weight at 30 mg/kg, po qd for 5 consecutive days; type: functional; parameters: scale not given: the % may be the effect or the level left; procedure, shortened: as §4
Rattus norvegicus [16] = assay: Antithrombotic activity in Sprague-Dawley rat arteriovenous shunt model assessed as reduction of thrombus dry weight at 90 mg/kg, po qd for 5 consecutive days; type: functional; parameters: scale not given: the % may be the effect or the level left; procedure, shortened: as §4
Rattus norvegicus [17] = assay: Antioxidant activity in Sprague-Dawley rat middle cerebral artery occlusion model assessed as increase in superoxide dismutase activity at 90 mg/kg, ig for 7 consecutive days; type: functional; details: route intragastric; procedure, shortened: as §6
Platelet [18] = assay: Ratio of aspirin to compound for adenosine diphosphate-induced platelet aggregation in rabbit platelet rich plasma at 0.1 mM; type: functional, Oryctolagus cuniculus
Rattus norvegicus [19] = assay: Anticerebral ischemic activity in Sprague-Dawley rat middle cerebral artery occlusion model assessed as reduction of water content in brain at 90 mg/kg, ig for 7 consecutive days; type: functional, organism-based; parameters: dose 90 mg/kg; procedure, shortened: as §5
Platelet [20] = assay: Ratio of 3-nbutylphthalide to compound for arachidonic acid-induced platelet aggregation in rabbit platelet rich plasma at 0.1 mM; type: functional, Oryctolagus cuniculus
Rattus norvegicus [21] = assay: Anticerebral ischemic activity in Sprague-Dawley rat middle cerebral artery occlusion model assessed as reduction in infarct size in brain at 90 mg/kg, ig for 7 consecutive days by TTC assay; type: functional; parameters: scale not given: the % may be the effect or the level left; details: route intragastric; procedure, shortened: as §3
Platelet [22] = assay: Inhibition of arachidonic acid-induced platelet aggregation in rabbit platelet rich plasma at 0.1 mM by Born's turbidimetric method; type: functional; details: Oryctolagus cuniculus; procedure, shortened: as §1
Rattus norvegicus [23] = assay: Anticerebral ischemic activity in Sprague-Dawley rat middle cerebral artery occlusion model assessed as reduction in loss of hippocampal neurons at 90 mg/kg, ig for 7 consecutive days by hematoxylin-eosin staining; type: functional, organism-based; parameters: dose 90 mg/kg
Procedure, shortened: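 Rats dosed ig in saline for 7 days before 2 h MCAO/reperfusion. Brain tissue sections from the ischemic side were stained with hematoxylin–eosin and examined at ×200 for hippocampal neuron loss; n = 6/group.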

PC-12 [24] = assay: Antioxidant activity in rat PC12 cells assessed as inhibition of hydroxyl radical-induced cytotoxicity at 10 uM treated for 2 hrs prior to H2O2/Fe+ challenge measured after 1 hr by MTT assay (reference value: 61.95%); type: functional; parameters: scale not given: the % may be the effect or the level left
PC-12 [25] = assay: Antioxidant activity in rat PC12 cells assessed as inhibition of hydrogen peroxide induced cytotoxicity at 10 uM treated for 2 hrs prior to H2O2 challenge measured after 1 hr by MTT assay (reference value: 52.45%); type: functional; parameters: scale not given: the % may be the effect or the level left
Rattus norvegicus [26] = assay: Antioxidant activity in Sprague-Dawley rat middle cerebral artery occlusion model assessed as increase in superoxide dismutase activity at 30 mg/kg, ig for 7 consecutive days; type: functional; details: route intragastric; procedure, shortened: as §6

CCC1SC(=O)c2ccccc21 (racemic)
IC50 (Platelet [1]): > 1000 µM | IC50 (Platelet [2]): > 1000 µM

CCCC1SC(=O)c2ccccc21 (racemic)
IC50 (Platelet [1]): > 1000 µM | IC50 (Platelet [2]): 400 µM

CCCCC1SC(=O)c2ccccc21 (racemic)
IC50 (Platelet [1]): > 1000 µM | IC50 (Platelet [2]): 350 µM

CCCCCC1SC(=O)c2ccccc21 (racemic)
Activity (Rattus norvegicus [3]): 25.09% | Activity (Rattus norvegicus [4]): 35.5% | Ratio (Platelet [5]): 1.65 | Activity (Rattus norvegicus [6]): 39.7% | Activity (Rattus norvegicus [7]): inactive | Activity (Rattus norvegicus [8]): 40.9% | Ratio (Platelet [9]): 1.36 | Activity (Rattus norvegicus [10]): 32.85% | Activity (Plasma): inactive | Activity (Rattus norvegicus [11]): 23.66% | Activity (Rattus norvegicus [12]): 37.45% | inhibition at 100 µM (Platelet [13]): 15.6% | Activity (Rattus norvegicus [14]): 82.67% | Activity (Rattus norvegicus [15]): 27.35% | Activity (Rattus norvegicus [16]): 43.33% | Activity (Rattus norvegicus [17]): 39.77% | Ratio (Platelet [18]): 1.45 | Activity (Rattus norvegicus [19]): Active | Ratio (Platelet [20]): 2.02 | Activity (Rattus norvegicus [21]): 59.62% | inhibition at 100 µM (Platelet [22]): 35.2% | Activity (Rattus norvegicus [23]): Active | Activity (PC-12 [24]): 86.08% | Activity (PC-12 [25]): 77.23% | IC50 (Platelet [1]): 420 µM | Activity (Rattus norvegicus [26]): 25.87% | IC50 (Platelet [2]): 210 µM

CC(C)CCC1SC(=O)c2ccccc21 (racemic)
IC50 (Platelet [1]): > 1000 µM | IC50 (Platelet [2]): > 1000 µM

— ChEMBL document CHEMBL2163221, “Discovery of a potential anti-ischemic stroke agent: 3-pentylbenzo[c]thiophen-1(3H)-one” (J Med Chem, 2012)
